# STAT3 act – activators of IL-6 induced STAT3 signaling. U3A cells, IL-6 STAT3-luciferase reporter, luminescence; 100% = signal with IL-6 EC80 alone. activation (% of control), % at 5.6 µM. 190,000 tested, 0.91% active;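 active means activation above the screen-wide mean of compound activation plus 3 SD, cut at about 130% in these data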;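 further: 0% = background luminescence of wells with medium and substrate only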
#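 Material: human U3A cells carrying STAT3-luciferase construct. Measured by: reporter luminescence signal. Timing: compound 1 h, then IL-6 6 h at 37 °C.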
# STAT3 blocker – STAT3 signaling inhibition; U3A cells, IL-6 STAT3-luciferase reporter, luminescence; host cell line lacks STAT1; 190,000 tested, 0.89% active; inhibition, % at 5.5 µM;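 active means inhibition above the mean inhibition across all screened compounds plus 3 SD, cut at about 44% in these data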;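 further: 0% = DMSO only wells and 100% = 100 µM nifuroxazide control wells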
# STAT1 inh – reduces IFN-gamma driven STAT1 reporter signal; NIH 3T3 STAT1-luciferase reporter, luminescence; 200,000 tested, 0.35% active; AID 920; inhibition, % at 5.5 µM;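 active means inhibition above a set limit, the mean inhibition across all tested compounds plus 3 SD, cut at about 34% in these data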;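 further: 0% = IFN-gamma with DMSO and 100% = IFN-gamma with 300 µM nifuroxazide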
# NF-kB expr up – compounds increasing NF-kB expression in human neuronal cells; 190,000 tested, 1.6% active; NF-kB reporter expression; hits give high values; AID 1239; fold change at 12.5 µM; in the data active means fold change above about 3.3
# STAT1 activator – increases IFN-gamma driven STAT1 reporter signal. NIH 3T3 STAT1-luciferase reporter, luminescence; 100% = IFN-gamma alone, no compound. activation (% of control), % at 5.5 µM. 200,000 tested, 2.6% active;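 active means activation above the screen-wide mean activation plus 3 SD, cut at about 130% in these data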;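 further: raw ratio to IFN-gamma control signal so 100% means no change and 0% no light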
# APP 5'UTR act – APP 5'UTR luciferase reporter activation. SH-SY5Y APP 5'UTR luciferase reporter, luminescence; zero percent = DMSO vehicle wells. activation, % at 2 µM. 190,000 tested, 1% active. AID 1276;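 active means activation above a set limit, based on mean plus 3 SD of controls, cut at about 140% in these data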
# STAT1 act conf – STAT1 activation, confirmation assay. shares compounds with STAT1 activator. NIH 3T3 STAT1-luciferase reporter, IFN-gamma potentiation, luminescence; 100% = IFN-gamma EC80 alone, no compound. activation (% of control), % at 5.7 µM. 1,200 tested, 97% active. AID 1262;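 active means activation above a set limit carried over from the earlier primary STAT1 screen, cut at about 140% in these data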;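 further: simple ratio to median IFN-gamma plus DMSO wells so 0% means no light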
# NFkB act – counter-screen for STAT1 activators: NF-kappaB activation; shares compounds with STAT1 activator; HEK293T NF-kB luciferase reporter, TNF-alpha stimulated, luminescence; 100% = TNF-alpha with vehicle only; activation (% of control), % at 5.7 µM; 1,200 tested, 43% active; AID 1306;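 active means activation above the mean of solvent-only control wells plus 3 SD, set per campaign, cut at about 130% in these data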;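 further: TNF-alpha given at a submaximal dose yielding about 80% of full reporter signal; values are well signal over median control so 100% means no change and 0% no light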
# STAT3 act 2 – counter-screen for STAT1 activators: human STAT3 activation. AID 1316. 1,200 tested, 46% active. shares compounds with STAT1 activator. activation (% of control), % at 5.7 µM. U3A cells STAT3-luciferase reporter, IL-6, luminescence; cells lack STAT1; 100 = IL-6 alone, no compound effect;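 active means activation above the solvent-only control well mean plus 3 SD, set per plate batch, cut at about 110% in these data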;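 further: 0% = no luminescence and 100% = median IL-6 plus DMSO wells; higher means more STAT3 reporter activation so hits are non-selective activators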
# Numbers without * were called inactive; . = not tested or not shown. This is a sample that favours compounds with a hit; in the whole collection about 4.9% have one here.
SMILES,STAT3 act,STAT3 blocker,STAT1 inh,NF-kB expr up,STAT1 activator,APP 5'UTR act,STAT1 act conf,NFkB act,STAT3 act 2
COc1ccc(CCN(C)C(=O)CCc2nnc(-c3ccccc3)o2)cc1OC,118,-14,-63,4.1*,159*,81,166*,122,116*
CN(CC(=O)Nc1ccc(N2CCOCC2)cc1)Cc1cc(=O)n2ccsc2n1,78,30,14,1.1,87,24,.,.,.
CCc1c(C)[nH]c(C(=O)OCc2ccccc2)c1C,98,7,-59,2.5,152*,24,146*,118,92
CN1C(=O)SC(Nc2ccccc2)C1=O (stereo not drawn),106,-4,-4,1.1,106,12,.,.,.
N#C/C(=C(/O)COC(=O)c1ccc(Cl)c(S(=O)(=O)N2CCOCC2)c1)c1nc2ccccc2[nH]1,98,4,5,0.8,95,11,.,.,.
Cc1cc(/C=N/NC(=O)c2nn(C)cc2Cl)c(C)n1-c1cccc(Br)c1,109,-6,-65,1.5,159*,4,113,108,91
O=c1[nH]c2ccc(S(=O)(=O)NCc3ccccc3)cc2[nH]1,102,2,-1,1.1,100,20,.,.,.
C/C=C/c1ccc(OCC(=O)OCc2csc(Nc3ccc(C)cc3)n2)c(OC)c1,86,16,-12,1.8,110,10,.,.,.
CCCCn1c(N)c(N(CCOC)C(=O)CCc2ccc(OC)cc2)c(=O)[nH]c1=O,94,12,7,1,94,-9,.,.,.
Fc1ccc(-n2nnc(-c3ccnc4ccccc34)n2)cc1,.,.,-74,4.8*,171*,142*,203*,139*,117*
N/C(=N\OC(=O)c1ccc(F)cc1)c1ccccc1,119,-10,-63,3.5*,157*,94,196*,128,116*
Cc1ccc(-c2nc(Nc3ccccc3)n[nH]2)cc1,96,6,-101,10*,193*,188*,290*,153*,122*
COc1cc(OC)cc(C(=O)NNC(=O)NC2CCCCC2)c1,107,-2,9,1.1,92,.,.,.,.
N#C/C(=C\c1ccc([N+](=O)[O-])cc1)c1nc(C2CC2)cs1,92,8,-6,1.5,106,29,.,.,.
O=C(N/N=C/C(Cl)=C/c1ccccc1)c1ccco1,94,9,-61,4.3*,156*,89,186*,134*,109
Cc1ccc2nc(N3CCN(c4ccccc4F)CC3)c(C=O)c(=O)n2c1,98,14,-3,1.1,102,7,.,.,.
Cc1ccc(NC(=O)COC(=O)C2CC2(Cl)Cl)cc1C (stereo not drawn),102,9,-1,0.91,99,-5,.,.,.
O=C(/C=C/c1cn(-c2ccccc2)nc1-c1ccccc1)Nc1ccc(C(=O)O)cc1,127,-26,-60,2.6,152*,12,148*,113,114*
O=C(NC1=NCCS1)c1ccc(-c2ccc(Cl)cc2)o1,84,22,-61,4.6*,156*,119,187*,126,94
Cc1ccc2nc(-c3ccc(NS(=O)(=O)c4ccc(F)c(F)c4)cc3)sc2c1,68,41,-82,6.5*,172*,180*,217*,137*,84
O=C(NN=C1C2CC3CC(C2)CC1C3)c1cccc(S(=O)(=O)N2CCOCC2)c1,102,-3,4,1.1,97,-17,.,.,.
N/C(=N\OC(=O)c1ccccc1Cl)c1ccc(Cl)cc1,126,-18,-57,3.7*,155*,58,193*,123,159*
Cc1ccc(NC(=S)N(CCN2CCOCC2)Cc2cc3cc4c(cc3[nH]c2=O)OCO4)cc1,103,3,2,0.82,96,0,.,.,.
COc1ccc2c(c1OC)C(=O)OC2Nc1nc(-c2cc3ccccc3oc2=O)cs1 (stereo not drawn),80,24,-92,6.7*,182*,153*,195*,117,102
COC(=O)c1sccc1NC(=S)N1CCN(c2cc(C)ccc2C)CC1,99,-1,11,1,92,-6,.,.,.
SMILES,STAT3 act,STAT3 blocker,STAT1 inh,NF-kB expr up,STAT1 activator,APP 5'UTR act,STAT1 act conf,NFkB act,STAT3 act 2
CCn1nnnc1SCC(=O)c1ccc2c(c1)OCCO2,89,16,-18,1.8,117,33,.,.,.
Cc1cc(C)cc(NC(=O)OCCN2CCN(Cc3ccccc3)CCC2=O)c1,104,-8,12,1.1,89,-4,.,.,.
O=C(CCCOc1ccc(Cl)cc1Cl)N/N=C/c1cccc([N+](=O)[O-])c1,97,5,-7,0.9,106,-8,.,.,.
Clc1ccc(-c2csc(N3CCSCC3)n2)cc1,94,7,-3,1.9,103,29,.,.,.
CCOc1ccc(N/C(C)=C\C(=O)c2ccc3c(c2)OCCO3)cc1,90,14,-63,3.4*,156*,36,220*,134*,105
O=C(Nc1ccc2c(c1)Cc1ccccc1-2)c1cccnc1,93,15,-58,2.5,151*,69,143*,117,91
O=C(/C=C/c1ccccc1)C1C(=O)c2ccccc2C1=O,102,-8,-12,2.6,111,61,.,.,.
O=C(NCc1ccccc1F)c1ccc2c(c1)OCO2,105,0,1,1.3,99,3,.,.,.
Cc1cc(C)n2cc(CSCc3ccco3)nc2n1,102,0,9,1.2,92,19,.,.,.
COc1ccccc1/C=C/C(=O)Nc1ccc2c(c1)CCC2,108,-12,-66,7.8*,161*,176*,197*,147*,112*
Cc1ccc2cc(CCNC(=O)c3ccco3)c(=O)[nH]c2c1C,104,-6,-64,3.9*,156*,129,201*,138*,121*
Cc1ccc(N2C(=O)CC(N3CCc4ccccc43)C2=O)cc1Cl (stereo not drawn),98,9,-8,1.1,106,-16,.,.,.
Cc1ccc(C)c2nc3sc(C(=O)O)cc3cc12,110,-9,-5,1,105,-11,.,.,.
CCC(=O)n1nc(-c2ccc(Cl)cc2)nc1SC,89,16,-14,2,113,21,.,.,.
COC(=O)c1[nH]c2cc(C)ccc2c1NC(=O)CN1CCN(c2ccccc2OC)CC1,121,-22,13,0.6,88,25,.,.,.
CCOC(=O)c1c(C)nc2c(C)cccn12,90,12,-3,1.1,98,-10,.,.,.

# Screening results: PubChem, several laboratories
